Laboratory results taken from publication PMC5469400 (Drug Metabolism and Disposition, 2017).

Columns and labels:
[1] = tested on: bile acid production in 3D liver coculture; test: Bile acids in culture medium by LC-MS; format: cell-based, human; conditions: for level of GCA after 48 h / level of cholic acid after 48 h / level of glycochenodeoxycholic acid 3-glucuronide after 48 h / level of glycochenodeoxycholic acid after 48 h / level of taurocholic acid after 48 h: 0 μM DCF = 100, relative EIC
Procedure, shortened: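 Perfused LiverChip cocultures of cryopreserved primary human hepatocytes and Kupffer cells (10:1, 600,000 cells/well) in WEM with 100 nM hydrocortisone. Test compound in DMSO (0.5% v/v final) or LPS 1 µg/ml added from day 5, refreshed at 48 h medium changes. d5-GCA internal standard added before extraction. Bile acids in medium at 48 h by accurate MS peak area (EIC%) relative to vehicle = 100. Mean of two technical replicates.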

[2] = tested on: acute phase proteins (APPs); test: iTRAQ 8plex quantitation of acute phase proteins in conditioned medium; format: cell-based, human; conditions: day 7; normalized to untreated control; drug 440 μM DCF, LPS 1 µg/ml
Procedure, shortened: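 Day 7 conditioned medium from perfused human hepatocyte–Kupffer cell cocultures treated with test compound (440 μM), LPS (1 µg/ml) or both. Albumin depleted; 100 μg protein reduced (2 mM TCEP, 37°C, 30 min), blocked (10 mM MMTS, 1 h) and trypsin-digested (1:40 w/w, 37°C overnight). Peptides iTRAQ-8plex labelled (3 h, RT), then C18-cleaned. Values are ln2 ratios versus untreated control (combined treatment versus LPS).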

[3] = tested on: primary human hepatocyte and Kupffer cell cocultures; test: LDH release in the LiverChip; format: cell-based
Procedure, shortened: (§1)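 Cryopreserved primary human hepatocytes and Kupffer cells (10:1, 600,000 cells/well) were cocultured in perfused LiverChip scaffolds (1.0 µl/s), with hydrocortisone-containing (100 nM) WEM from day 3. Test compound in DMSO (0.5% v/v final) was given from day 5 and redosed at each 48-hour medium change, ±LPS 1 µg/ml. Medium was sampled 48 hours after each dose for albumin (ELISA) and LDH activity; n = 3, S.D.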

[4] = tested on: primary human hepatocyte and Kupffer cell cocultures; test: Albumin secretion; format: cell-based; conditions: high DCF concentrations (>50×), measured 48 hours after each dose
Procedure, shortened: as §1

[5] = tested on: proteins in hepatocyte-Kupffer cell coculture medium; test: Shotgun proteomics of secreted proteins, spectral counting; format: cell-based, human; conditions: 440 μM DCF
Procedure, shortened: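 Perfused hepatocyte–Kupffer cell coculture medium was collected from control and 440 μM test compound cultures on days 5 and 7 and depleted of albumin. Proteins were taken up in 8 M urea/50 mM ABC with ProteaseMAX, reduced with DTT (56°C, 30 min) and alkylated with IAA (30 min, room temperature, dark). Fractions were cleaned on C18, analysed by shotgun LC-MS/MS and quantified by spectral counting.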

[6] = cited from earlier work
[7] = wells in the absence of cells, concentration monitored over 24 hours
[8] = tested on: primary hepatocyte–Kupffer cell cocultures; test: WST-1 cell viability in the LiverChip, repeat dosing; format: cell-based; conditions: Homo sapiens, read-out: IC50 (cell viability, WST-1)
Procedure, shortened: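 Perfused LiverChip cocultures of cryopreserved primary human hepatocytes and Kupffer cells (10:1, 600,000 cells/well; post-thaw viability >85%). Test compound in DMSO (0.5% v/v final) dosed from day 5. Medium and fresh compound replaced every 48 h. Viability measured by WST-1; mean of two replicates.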

[9] = tested on: coculture of hepatocytes and Kupffer cells (10:1); test: Extrapolation of in vitro DCF clearance to predicted hepatic clearance; format: in vitro ADME, human
[10] = DCF clearance / PK in the LiverChip, one-compartment model; format: in vitro ADME; conditions: human

lipopolysaccharide [LPS]
effect of LPS together with DCF on drug toxicity (bile acid production) ([1]; LPS alone, DCF, LPS plus DCF): synergistic effect
ln2 iTRAQ value, Amyloid β A4 protein isoform b [2]: −1.7
ln2 iTRAQ value, Angiotensinogen [2]: 3.7
ln2 iTRAQ value, Ceruloplasmin [2]: 3.8
ln2 iTRAQ value, Complement component C3 [2]: 5.1
ln2 iTRAQ value, Haptoglobin [2]: 3.8
ln2 iTRAQ value, Hypothetical protein [2]: 3.9
ln2 iTRAQ value, Leucine-rich α2-glycoprotein [2]: 2.8
ln2 iTRAQ value, Liver carboxylesterase 1 isoform a [2]: 2.4
ln2 iTRAQ value, Retinol binding protein 4 [2]: 5.0
ln2 iTRAQ value, Serum albumin [2]: 3.9
ln2 iTRAQ value, Transferrin [2]: 3.0
ln2 iTRAQ value, Transthyretin [2]: 1.3
ln2 iTRAQ value, Vitamin D binding protein [2]: 2.1
ln2 iTRAQ value, α1-acid glycoprotein 1 [2]: 7.0
ln2 iTRAQ value, α1-acid glycoprotein 2 [2]: 5.0
ln2 iTRAQ value, α1-antitrypsin [2]: 4.2
ln2 iTRAQ value, α1 antiproteinase [2]: 4.2
ln2 iTRAQ value, α2-HS glycoprotein [2]: 1.5
effect of LPS codosing on toxicity profile of DCF ([3]; gross markers of functionality and cell death, LPS 1 µg/ml): does not significantly change the toxicity profile

O=C(O)Cc1ccccc1Nc1c(Cl)cccc1Cl [DCF, diclofenac]
DCF-induced toxicity as assessed by suppression of GCA production ([1]; 0, 44, 110, 220 and 440 µM DCF): continuous dose-response relationship
level of GCA after 48 h ([1]; 110 μM DCF): 57%
level of cholic acid after 48 h ([1]; 110 μM DCF): 66%
level of glycochenodeoxycholic acid 3-glucuronide after 48 h ([1]; 110 μM DCF): 69%
level of glycochenodeoxycholic acid after 48 h ([1]; 110 μM DCF): 50%
level of taurocholic acid after 48 h ([1]; 110 μM DCF): 77%
level of GCA after 48 h ([1]; 440 μM DCF): 2%
level of cholic acid after 48 h ([1]; 440 μM DCF): 12%
level of glycochenodeoxycholic acid 3-glucuronide after 48 h ([1]; 440 μM DCF): 14%
level of glycochenodeoxycholic acid after 48 h ([1]; 440 μM DCF): 15%
level of taurocholic acid after 48 h ([1]; 440 μM DCF): 10%
albumin secretion [4]: declined after a single dose
number of proteins different between control and DCF-treated samples ([5]; day 5): 13 proteins
number of additional proteins elevated, not identified in the control ([5]; day 7): 68 proteins
in vivo plasma clearance ([6]; human, ref http://www.capkr.man.ac.uk): 3.8 ml/min per kilogram
Cmax ([6]; recommended dose of DCF in humans): 4.4 µM
binding to the LiverChip components [7]: no detectable binding
IC50 [8]: 227 µM
ln2 iTRAQ value, Haptoglobin [2]: 0.5
ln2 iTRAQ value, α1 antiproteinase [2]: 1.0
ln2 iTRAQ value, α2 macroglobulin [2]: −1.0
LDH release ([3]; high DCF concentrations (>50×), measured 48 hours after each dose): became more pronounced after the second dose
underprediction of predicted CLh versus in vivo plasma clearance [9]: < 7 fold
half-life at 4.4 µM [10]: 876 min
